Test results from ChEMBL document CHEMBL1250419, “An integrative in silico methodology for the identification of modulators of macrophage migration inhibitory factor (MIF) tautomerase activity” (Bioorg Med Chem, 2010).

How the values were obtained:
[1] = molecular target: T1, Macrophage migration inhibitory factor (Homo sapiens, UniProt P14174); experiment: Inhibition of human MIF tautomerase activity
T1 sequence (P14174 whole entry): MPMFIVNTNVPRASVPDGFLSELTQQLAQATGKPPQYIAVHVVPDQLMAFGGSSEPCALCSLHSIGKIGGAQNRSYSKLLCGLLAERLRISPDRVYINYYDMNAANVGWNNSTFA
How it was run: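 Wild-type human MIF (500 nM final) preincubated with compound for 2 h at room temperature over 24 nM–50 μM or 98–200 μM. Buffer: 50 mM potassium phosphate, 0.5 mM EDTA, pH 6, no detergent. Reaction started with 533 μM freshly made D-dopachrome methyl ester; end-point absorbance at 475 nm after 2 min. Triplicate runs; IC50 by nonlinear regression.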

[2] = molecular target: T1, Macrophage migration inhibitory factor; experiment: Inhibition of human MIF tautomerase activity in presence of Triton X-100 as detergent
How it was run: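 Counter-screen for aggregation-based inhibition, with 0.1% v/v Triton X-100 in both buffer and enzyme stock. Wild-type human MIF (500 nM) preincubated with compound for 2 h at room temperature in 50 mM potassium phosphate, 0.5 mM EDTA, pH 6. 533 μM D-dopachrome methyl ester added; 475 nm end-point read at 2 min. IC50 by nonlinear regression.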

[3] = molecular target: T2, Macrophage migration inhibitory factor (Homo sapiens) (UniProt P14174); experiment: Inhibition of human MIF tautomerase activity at 200 uM
T2 sequence (whole entry): T1 sequence (P14174 whole entry)
How it was run: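 Wild-type human MIF (500 nM) preincubated with compound at 200 μM for 2 h at room temperature in 50 mM potassium phosphate, 0.5 mM EDTA, pH 6. Reaction started with 533 μM fresh D-dopachrome methyl ester. Percent inhibition taken from absorbance at 475 nm 2 min after substrate addition.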

Row | Compound | IC50 [1] | IC50 [2] | inhibition [3]
1 | O=Nc1c(-c2ccccc2)cc2ccccn12 | 121 µM | – | –
2 | COc1ccccc1C(=O)n1nnc2ccccc21 | 6.9 µM | 12.2 µM | –
3 | S=C(Nc1ccccc1)Nc1nncs1 | 0.3 µM | 0.42 µM | –
4 | CCCCOC(=O)Sc1nc2ccccc2o1 | 0.08 µM | 0.15 µM | –
5 | O=[N+]([O-])c1cc(S(=O)(=O)C(F)(F)F)ccc1Sc1nnc(S)s1 | 9.5 µM | – | –
6 | CCOC(=O)/C(C#N)=C/c1ccc(O)cc1O | 62.1 µM | 110 µM | –
7 | O=C(NOC(=O)c1ccccc1Br)c1ccc(Cl)cc1 | 2.8 µM | 4.2 µM | –
8 | O=[N+]([O-])c1ccc(NCc2ccco2)c2nonc12 | 60.4 µM | – | –
9 | O=C(c1ccccc1)c1cc2ccc(O)cc2oc1=O | 64.2 µM | – | –
10 | Cc1ccc(C(=O)/C=C/Nc2ccc(F)cc2F)o1 | 57.5 µM | – | –
11 | CC(=O)c1cc2ccc(O)cc2oc1=O | 45.2 µM | 103 µM | –
12 | c1ccc(NCn2nnc3ccccc32)nc1 | – | – | 69%
13 | O=C(Oc1ccc(-c2ccccc2)nn1)c1cccs1 | 0.05 µM | 0.05 µM | –
14 | COC(=O)CSc1nnc(-c2cccs2)n1C | 18.6 µM | 28.4 µM | –
15 | S=C(Nc1ccccn1)Nc1ccccc1Cl | 1.04 µM | 1.01 µM | –
